Test results as given in the EternaBench riboswitch data.

Tested on: MS2 coat protein
Experiment: apparent Kd, MS2 coat protein; higher = weaker binding; RNA-MaP array; FMN 200 µM where present
Method in brief: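 Binding was read on Illumina sequencing-chip clusters where stalled E. coli RNA polymerase had transcribed each design. A titration of SNAP-549-labelled MS2 coat protein began at 0.7 or 1.5 nM and doubled to 3 µM, once without ligand and once with constant ligand, in 100 mM Tris-HCl pH 7.5, 80 mM KCl, 4 mM MgCl2, BSA, DTT, yeast tRNA and Tween-20. The apparent Kd is the median of filtered per-cluster binding-curve fits, based on green signal normalised to red-channel RNA signal and control-cluster median Fmax.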

[1] = designed as: OFF switch for flavin mononucleotide, no ligand
[2] = ligand present: flavin mononucleotide, designed as: OFF switch for flavin mononucleotide
[3] = designed as: ON switch for flavin mononucleotide, no ligand
[4] = ligand present: flavin mononucleotide, designed as: ON switch for flavin mononucleotide

Row | Sequence | apparent Kd [1] [nM] | apparent Kd [2] [nM] | apparent Kd [3] [nM] | apparent Kd [4] [nM]
1 | GACGGAUGUAUAGGAUAUGCUGAGGAAUACUCAGCAGAAGGAUACAUGAGGAUCACCCAUGUAACCGUCAAUAAUAAUAAUAAU | 15.7 | 29.9 | – | –
2 | GGUAAGAUGCAGAAGGUGUUAGCUAGAGCUACGACAUGAGGAUCACCCAUGUACUAGAAACAGUACAAGGAUAUGCAUCUUACG | – | – | 19.1 | 6.5
3 | CAGCGGAGCCUAGGAUAUGCGACAUGAGGAUCACCCAUGUACGCCAAAACGUCACCAUGGGUCUCGCAGAAGGAGGAAACACUG | 54.7 | 24.3 | – | –
4 | CCUCUGUAAGGAUAUACGGAGACGGCUGGAAUCAGUGGAAAGUAGAAGGUACAUGAGGAUCACCCAUGUGAGAC | 21.1 | 66.2 | – | –
5 | AUUUUAUAAUAGAAGGAGGACUUCAUGAGGAUCACCCAUGUGUUAGUACUUAGGAUAUGUAAUAACAUGAGGAUCACCCAUGUC | – | – | 38.3 | 43.3
6 | UGCGAACAGGCUAACAUGAGGAUCACCCAUGUGGACUCAUGGUAGGAUAUCGGGAAGGAGGAAACCGAGAAGGGCCGGUGAGCC | – | – | 848 | 372
7 | AAAAAAAAAAUGCAGGAUAUGGGAAAAAAAACAUGAGGAUCACCCAUGUAAAAAAAAAAAAAAAACUAGAAGGGUAAAAAAAAAAA | – | – | 80.2 | 62.3
8 | UGUCGGAGCAGAGGAUAUACAUGAGGAUCACCCAUGUAAUAAAUCCAAGCCUGGAAACAGGCAAUGUAGAAGGCUGCUCCGACA | 16.8 | 80.2 | – | –
9 | GAAGAGACAGGAUAUACAUGAGGAUCACCCAUGUGAGGAUGUUGGAGGCGGAGGAGGUGUAGAAGGGUCAAAGA | 31.2 | 28.7 | – | –
10 | UAGCGGUAGGGAGGAUAUGCGAAAGGAAGGCCCGCAGAAGGCCUUACAUGAGGAUCACCCAUGUAGGAUGCCUGGGUGGUGCCC | 14.5 | 26.4 | – | –
11 | GUGUGCAGAGGAUAUACAUAGGAAUAUAAUAUAAUAUAAUUACAUGAGGAUCACCCAUGUAGAAGGCUGAGUGU | 23.8 | 26.8 | – | –
12 | GUUGGGCCUCCCUCUCCACGUUCAACAUGAGGAUCACCCAUGUAGGAUAUCGUUUGUUUUUUUUACGAGAAGGGCGUACUUCCC | 8.99 | 8.06 | – | –
13 | AAAACACAUGAGGAUCACCCAUGUGAGGAUAUGUUAAUUUCGGCCAAAGCCGAAAUUAACAGAAGGCACAUAAA | 49.9 | 45.1 | – | –
14 | CGGUAUCGACAGAAGGACGUAGCACAUGAGGAUCACCCAUGUCCGUAAUGUAGGAUAUGUACGGCCGAUCUCACGCAACACUAA | – | – | 37.1 | 13
15 | UGGAUGGUAUGAGGAUAUGCGCGCGACACGCGCGCAGAAGGCAUGUCAAUAGACAUGAGGAUCACCCAUGUAUUAUCCAUCCAA | – | – | 201 | 14.8
16 | CUGUUUGUAGGAUAUACAUGCGGAACCCUCUUCAUGGAAAGACAUGAGGAUCACCCAUGUAGAAGGAUGAAGAG | 19.7 | 17.9 | – | –
17 | GGUCUACAUGAGGAUCACCCAUGUAAGGAUAUCGUCACUGGAGCUUCGGCUCCAGUGACGAGAAGGUACGUAAU | 31.7 | 33.7 | – | –
18 | UACGGACAUGAGGAUCACCCAUGUGAGGAUAUCGGUACCGAUAGCAUAAUAUACUCGGCGAGAAGGCACAGCGU | 30 | 31.8 | – | –
19 | CUUUUACAUGAGGAUCACCCAUGUUCUGGCGGGUCAGGAUAUAGAUCGGAUGCGUUCUGUCUAGAAGGGACAUGUU | – | – | 67.3 | 38.1
20 | GUGCAUGUGCGAACUAACCCACAUGAGGAUCACCCAUGUAGGAGAAGGGUCCGGAGGUGCCGUGGACAGGAUAUCCUACGCCUG | 23.2 | 30.9 | – | –
21 | AUAUUCAGAGGAUAUGCGCAUAGAUAAGACUUUUUUUCUUAACAUGAGGAUCACCCAUGUAGAAGGCUGUAAUA | 20.1 | 17.5 | – | –
22 | AACGCGUCAGGAUAUAGCGUAAUUUAGGUAGUACGACCAUACUAGAAGGGACAUGAGGAUCACCCAUGUGGGUA | 212 | 118 | – | –
23 | GUAAGCUCGUGAGGAUAUACAACACUGCUUCGGCAGUGUAUUAAGAUCACAUGAGGAUCACCCAUGUAGAAGGCACGAGCUGAU | 13.8 | 245 | – | –
24 | ACAUGAGGAUCACCCAUGUUUACAUGGAUUAUUAAUCUUGGAUAGGAUAUGUUAGUUAAGUAUUUACAGAAGGAUCAAUUCCUU | 27.7 | 20.2 | – | –
25 | UUCAACGAUGAAGGAUAUGUAUAAACAUGAGGACAUGAGGAUCACCCAUGUUGAUCACCCAUGUAGCAGAAGGUCAACAUGAGG | – | – | 360 | 142
26 | ACAUGAGGAUCACCCAUGUGAACAUAGGAUAUUGGUGAUCAGGCGUGUUAUACAGGAUAGGUCUGCGAGAAGGGUGCACGUUGC | – | – | 540 | 146
27 | AUAAAUCAUGUAGGAUAUGCGUGGCGAAGCUAUGCAGAAGGACAUGAGGAUCACCCAUGUCUAUCCGUCUGCGUACAGACGGAA | 26.2 | 216 | – | –
28 | CAGAAGUCAGGAUAUGCAUGGCGGGACUUGCGUCGUGGCGUGCAGAAGGGACAUGAGGAUCACCCAUGUAAAGU | 53.5 | 69.7 | – | –

Row | Sequence | apparent Kd [1] [nM] | apparent Kd [2] [nM] | apparent Kd [3] [nM] | apparent Kd [4] [nM]
29 | GUGGUGUAGAUACAGGAUAUGUUGCUCGUAACAUGAGGAUCACCCAUGUAUCUAUGAGAUUAAAUGCAGAAGGGUGCACACCACG | – | – | 330 | 23.3
30 | UGGUACUAGGGAGGAUAUGGGAAGAUACAUGAGGAUCACCCAUGUUUAGGAAUGCCGAGAGGCAACUAGAAGGCCCUAGUACCU | – | – | 832 | 46.1
31 | GUGUACAGAGGAUAUGCACGAGUAGUUACGAAAGUAACUACACAUGAGGAUCACCCAUGUAGAAGGCUGUACAC | 13.2 | 16.9 | – | –
32 | GGGUGACAUGAGGAUCACCCAUGUCAGGAUAUGGGCUCGGGCUCGAAAGGGCUCGGGCUCAGAAGGGACUGCCC | 56 | 170 | – | –
33 | CUAAAACAUGAGGAUCACCCAUGUCAACAAAGUCGAGGAUAUGGGCAAAUAAAAUAAGAACCAGAAGGCGAAUAAC | – | – | 409 | 36.2
34 | UCUUUACAUGAGGAUCACCCAUGUGAGGAUAUGGAUUCGCUGGCCGUAGCCAGUGGAUCCAGAAGGCGCAUGAU | 26.6 | 48 | – | –
35 | GUACGGGAGGAGAAGGGCUAGGAGGUCCAGCUUAUGUGUGUUGCAACAUGAGGAUCACCCAUGUAGCAGGAUAUCCUCUGUACA | 46.3 | 332 | – | –
36 | GGUGCGUUUGUGAGGAUAUGCUGGUCCUUGGCUCAGCAGAAGGCACAUGAGGAUCACCCAUGUGGUGUCGUACC | 294 | 41.8 | – | –
37 | AAUUGGAUGCAGAAGGCAUGGACGACUCGUCACAUUAACAUGAGGAUCACCCAUGUCAAAAUACAUGAGGAUAUGCAUCCUAAA | – | – | 140 | 12
38 | UUUUUAUUUGAAGGAUAUACUUAACAUGAGGAUCACCCAUGUGGUGUUGUGAGUGAGUGAGUUUAGUAGAAGGUCAAUUAUUUU | 373 | 703 | – | –
39 | UUUCCUUGUGUGAGGAUAUACUUGUUUGUGUUUUUGUAGAAGGCACAUGAGGAUCACCCAUGUACUCUUUCCUG | 35.1 | 54.3 | – | –
40 | UGAGAGUCAGGAUAUCGAAGGUAGUGGAGAGGAGUGUGGUACGAGAAGGGACAUGAGGAUCACCCAUGUAGGUG | 322 | 276 | – | –
41 | CAUAAACAUGAGGAUCACCCAUGUGAGGAUAUGAUAUUACUAGGACGGCUGUAAUCAAUCAGAAGGCACAUCUU | 18.5 | 37.5 | – | –
42 | AGAUCAGUCUGAGUGCCUCGCGCGAGAAGGUACAGUGUUGUCCUGUUACAUGAGGAUCACCCAUGUAAGGAUAUCGCCGAGGAG | 7.86 | 28.4 | – | –
43 | GUGGCCUAGGCACAGGAUAUGUUUCUCGUAACAUGAGGAUCACCCAUGUGCCUUUGAGAUUUUAUGCAGAAGGGUGCACGCCACG | – | – | 488 | 24.3
44 | CUGCUCGUAGAGAAGGCGUGGGCACAUGAGGAUCACCCAUGUCGCAGUACGAGGAUAUUUGCCGGCCCGCCCAAAAUGGCGCGG | – | – | 501 | 119
45 | GUGUACAGAGGAUAUACACGAGUAGUUACGAAAGUAACUACACAUGAGGAUCACCCAUGUAGAAGGCUGUACAC | 25 | 30.3 | – | –
46 | AGUUCCUCCGCAGGAUAUGUGCUCUUUACCACAUGAGGAUCACCCAUGUCAGCCUACACGGCGAGACAGAAGGGUGGUGGUGCC | – | – | 96 | 157
47 | CGAUAACAUAGUUAUCAGUAACGGACAUGAGGAUCACCCAUGUAGGAUAUGUUACUCAACGAGUAACAGAAGGACAUGAGUCUU | 19.2 | 91.2 | – | –
48 | UGAUCGAGAGAUCUUAGAUUCUGGUAGGAUAUACAUUAUGAAAACUUUACAUGAGGAUCACCCAUGUAGAAGGACUAGAGUCUA | 7.74 | 9.74 | – | –
49 | AAUCCACAUGAGGAUCACCCAUGUCAGGAUAUCGCGCGCGCGUUUUCGGUCUUUCGCGCGAGAAGGGACGGCUG | 17.7 | 23.5 | – | –
50 | UAUUUAUAGCAAGGAUAUGAUUAUUAUUAUUUAUCAGAAGGUGCACAUGAGGAUCACCCAUGUUUUAUAAUUUGUAAUUUAAUU | 55.6 | 21.8 | – | –
51 | UGUAUGGACAGAGGAUAUGCCGAUAGGCUCUACUAUCGAAGAAUCCUCACAUGAGGAUCACCCAUGUAGAAGGCUGUCCAUACU | 18.1 | 41.3 | – | –
52 | GUACGUGGACAGAAGGUGACAUGAGGAUCACCCAUGUUAGUUGAGGUAUCAGCGAUCUGCGUGAUUGAGGAUAUGUCUGCGGGC | 11.9 | 11.7 | – | –
53 | AAAUAAAAUAUAGGAUAUGGAAACAUGAGGAUCACCCAUGUAUGAUAAGAUAAAUAAUGAUAUAGCCAGAAGGAUACAAUAUAA | – | – | 31 | 38.3
54 | CGAGGAGGAGUGAGGAUAUCGUGUUCGAAAGAACGUGAGAAGGCACAUGAGGAUCACCCAUGUGAUACUUUUCG | 13.6 | 28.8 | – | –
55 | UUUGUGUCAGGAUAUGAGUCGUAGAACAAUAGUACUACGUCUCAGAAGGGACAUGAGGAUCACCCAUGUGCCUC | 35.4 | 281 | – | –
